This excerpt belongs to a sample that is enriched for hits.
HCT116 PTEN-null – growth suppression of PTEN-null HCT116, primary screen, cell-based, CellTiter-Glo. HCT116 PTEN-null viability, 60 h; active compounds read low. viability, % at 10 µM. 140,000 tested, 1.2% active. AID 827, 2007;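 active = viability at or below a set limit, 4 SD under the median of all tested compounds, cut at about 3.7% in these data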;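 also: PTEN knockout HCT116 line with beta catenin targeted HCT116 as companion control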
Phagocyt inh – inhibitors of macrophage phagocytosis, primary screen, imaging, J774A.1 cells, IgG beads | 110,000 tested, 0.07% active | inhibition, % at 5 µM | J774A.1 macrophage IgG-bead phagocytosis;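 active = inhibition above the mean of the plate negative controls plus 5 SD, cut at about 13% in these data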;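 also: phagocytic index as fraction of beads internalized from green versus red external bead signal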
Lung fibro prol – antiproliferative effect on LL 47 fibroblasts – human, LL 47 cells, CellTiter-Glo luminescence, primary screen; LL 47 human lung fibroblast viability, ATP luminescence; active compounds read low; viability, % at 10 µM; 85,000 tested, 1.1% active; AID 719, 2007;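 active = viability at or below 50% in the single dose screen; inactive = viability above 50%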;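 also: compound exposure lasted 72 h before the ATP readout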
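Times – overnight cell rest, 72 h compound treatment at 37 °C · Test system – human lung fibroblast line LL 47, low passage · Amount – 1,150 cells in each well · Controls – cell-only wells, no compound · Doses – 0.1% DMSO in all compound wells · Measured by – CellTiter-Glo luminescence · Buffer or medium – IMEM plus 15% FBS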
HCT116 bCat-KO – primary screen for growth suppressors in beta-catenin knockout HCT116 cells (colon tumor, human) | HCT116 beta-catenin knockout viability, CellTiter-Glo, 60 h; active compounds read low | 140,000 tested, 1.5% active | viability, % at 10 µM | AID 818, 2007;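 active = viability at or under a set limit, the compound median less 4 SD, cut at about 6% in these data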
H69AR inhibit – proliferation blockers of H69AR lung cancer cells, primary screen, cell-based, human, 86K library | AID 598, 2007 | viability, % at 10 µM | H69AR lung tumor viability, ATP luminescence, 72 h; active compounds read low | 85,000 tested, 6% active;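 active = viability at or below 40%; inactive = viability above 40%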;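 also: multidrug resistant small cell line overexpressing MRP-1 efflux transporter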
HUVEC prolif 384 – inhibitors of HUVEC proliferation, primary screen, cell-based, 384-well; viability, % at 10 µM (by protocol); 86,000 tested, 1.1% active; CellTiter-Glo luminescence, 72 h; active compounds read low;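 active = viability at or below 30%; inactive = viability above 30%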
Each line names hits and unclear results; the compound was inactive in the other large screens.

Cn1cnnc1SCc1ccc(-c2ccc(Br)cc2)o1	none
CCCCCc1nc2sc3c(c2c(=O)n1NC(=O)c1ccc([N+](=O)[O-])cc1)CC(C)(C)OC3	none (no result: Lung fibro prol, H69AR inhibit, HUVEC prolif 384)
Cc1cccc(CN2CCN(C(c3ccccc3)c3ccc(Cl)cc3)CC2)c1 (centres undefined)	none (no result: Phagocyt inh)
CC(C)(C)S(=O)(=O)c1cnc2c(-c3ccc(Cl)cc3)cnn2c1N	HCT116 PTEN-null 1.7, HCT116 bCat-KO 2.6 (no result: Phagocyt inh, Lung fibro prol, H69AR inhibit, HUVEC prolif 384)
O=Cc1ccc(Sc2nnc(-c3ccccc3)o2)c([N+](=O)[O-])c1	H69AR inhibit 2.0, HUVEC prolif 384 2.4
O=C1c2[nH]nc(-c3ccccc3O)c2C(c2cccc(Cl)c2)N1Cc1ccco1 (centres undefined)	H69AR inhibit 0.8, HUVEC prolif 384 4.9
C/C(=C1/C(=O)N(c2ccc([N+](=O)[O-])cc2)N=C1c1ccccc1)N(C)C	HCT116 PTEN-null 2.2, HCT116 bCat-KO 3.3 (no result: Lung fibro prol, H69AR inhibit, HUVEC prolif 384)
CCCCNC(=O)CSc1nnc(-c2c[nH]c3ccccc23)n1CC1CCCO1 (centres undefined)	none (no result: Lung fibro prol, H69AR inhibit, HUVEC prolif 384)
Cc1[nH]n(-c2ccccc2)c(=O)c1/C=N/NC(=O)c1cccc([N+](=O)[O-])c1	HCT116 PTEN-null 2.6, HCT116 bCat-KO 2.4 (no result: Lung fibro prol, H69AR inhibit, HUVEC prolif 384)
Cc1cc(C(F)(F)F)c2c(=O)[nH]c(=O)n(Cc3ccccc3)c2n1	none
Cc1ccc2c(c1)C(c1ccc([N+](=O)[O-])cc1)=NNC(c1ccc(Br)cc1)=N2	HCT116 PTEN-null 2.5, HCT116 bCat-KO 3.5 (no result: Lung fibro prol, H69AR inhibit, HUVEC prolif 384)
COc1ccc(OC)c(/C(O)=C/C(=O)C(=O)Nc2ccccc2OC)c1	none (no result: Phagocyt inh)
O=C(Nc1ccc(Cl)cc1)N(C1=NCCC1)c1ccc(OC(F)F)cc1	none
COC(=O)COc1ccc(S(=O)(=O)NCc2ccco2)cc1Cl	none
Cc1noc(C)c1COC(=O)c1ccc2c(c1)S(=O)(=O)c1ccccc1C2=O	none
Cc1ccc2cc3c(NC(=O)c4ccco4)nn(C)c3nc2c1	H69AR inhibit 35
Cc1cc(C2N=C(N)Nc3nc4ccccc4n32)c(C)n1-c1ccccc1Cl (centres undefined)	none
C/C(CC1CC2=C(CC1(C)C)C(C)(C)CCC2)=N\NC(N)=S (centres undefined)	H69AR inhibit 22.9
CC(C)CCN1CN(S(=O)(=O)c2cccs2)c2nc3ccccc3nc21	H69AR inhibit 37
NC(=O)C1CCN(C2=C(Cl)C(=O)c3ccccc3C2=O)CC1	HCT116 bCat-KO 5.7 (no result: Phagocyt inh, Lung fibro prol, H69AR inhibit, HUVEC prolif 384)
CCC1(C)Cc2c(sc3c2c(=O)n(C)c2nnc(SCC(=O)c4ccc(Cl)cc4)n32)CO1 (centres undefined)	none (no result: HCT116 PTEN-null, Phagocyt inh, HCT116 bCat-KO)
O=C1NC(c2ccc3c(c2)OCO3)Nc2ccccc21 (centres undefined)	H69AR inhibit 27
c1ccc(CN2CCN(c3ncnc4nc[nH]c34)CC2)cc1	none
O=C(NCc1ccccn1)c1cn(-c2ccccc2)nc1-c1ccc(Cl)cc1	none (no result: Lung fibro prol, H69AR inhibit, HUVEC prolif 384)
COc1ccc(-c2nc(C#N)c(NCCCN3CCOCC3)o2)cc1	none (no result: Lung fibro prol, H69AR inhibit, HUVEC prolif 384)
Cc1ccc(Cl)c(OCC(=O)OCC(=O)NC2CCCc3ccccc32)c1 (centres undefined)	none (no result: Lung fibro prol, H69AR inhibit, HUVEC prolif 384)
Cc1ccc(S(=O)(=O)N2CCN(C(=O)c3cc(=O)[nH]c4ccccc34)CC2)c(C)c1	H69AR inhibit 39
O=C(O)CCC(=O)N1CCN(c2cccc(Cl)c2)CC1	none
O=C(NCc1cccnc1)Nc1cccc(NC(=O)NCc2cccnc2)c1	Phagocyt inh 90
Cc1cc(Cl)ccc1NC(=O)CSc1nnc(Cc2cccs2)n1Cc1ccco1	none
CNc1ccc(/C=C2\COc3ccccc3C2=O)cc1[N+](=O)[O-]	H69AR inhibit 16
Cc1sc2nc(SCC(=O)C(C)(C)C)n(Cc3ccco3)c(=O)c2c1C	Lung fibro prol 49 (no result: Phagocyt inh)
COc1cccc(NC(=S)N/N=C2\CC(C)(C)Oc3ccc(O)cc32)c1	none (no result: Phagocyt inh, Lung fibro prol, H69AR inhibit, HUVEC prolif 384)
Cn1c(=O)c2c(nc(CN3CCN(c4ccccc4)CC3)n2Cc2ccccc2Cl)n(C)c1=O	H69AR inhibit 23.6
COc1cc(C(=O)Nc2cc(C)ccn2)cc(OC)c1OC	none
COc1ccc(NC(=S)N2CCN(Cc3ccco3)CC2)c(OC)c1	none (no result: Lung fibro prol, H69AR inhibit, HUVEC prolif 384)
N#Cc1cccc(NC(=O)CSc2ccc3c4c(cccc24)C(=O)c2ccccc2-3)c1	none (no result: Lung fibro prol, H69AR inhibit, HUVEC prolif 384)
CCCN(CCO)Cc1cccc(Br)c1	Lung fibro prol 38
CCCCC(=O)Nc1ccc(C(=O)NN2C(=O)c3ccccc3C2=O)cc1	none (no result: Lung fibro prol, H69AR inhibit, HUVEC prolif 384)
COc1ccc2c(c1)nc1n2CN(CC2CCCO2)CN1Cc1ccccc1 (centres undefined)	H69AR inhibit 25 (no result: HCT116 PTEN-null, HCT116 bCat-KO)
Cc1cccc(C)c1N(CC(O)Cn1c2ccccc2c2ccccc21)S(C)(=O)=O (centres undefined)	H69AR inhibit 21.0
Cc1cc(C(=O)CSc2nnc(-c3cccnc3)n2-c2ccccc2F)c(C)n1C	H69AR inhibit 34 (no result: Phagocyt inh)
COCCNS(=O)(=O)c1ccc(OCC(=O)OC)c(Cl)c1	none
CCN(CC)S(=O)(=O)c1ccc2nnn(OCC(=O)Nc3cccc(C#N)c3)c2c1	H69AR inhibit 5.3
O=C(Cn1cnc2ccccc21)N/N=C/c1ccccc1[N+](=O)[O-]	none (no result: Lung fibro prol, H69AR inhibit, HUVEC prolif 384)
COc1cccc(C2C(C(=O)Nc3cccnc3)=C(C)Nc3nnnn32)c1OC (centres undefined)	none
O=C(c1ccc(Cn2c(=O)[nH]c3ccccc3c2=O)cc1)N1CCN(c2ccc(Cl)cc2)CC1	H69AR inhibit 36.5
CCOc1ccc(/C=C/C2=Cc3c(sc(NC(=O)CSc4n[nH]c(N)n4)c3C#N)C(C)(C)C2)cc1	Lung fibro prol 48.0, H69AR inhibit 1.8, HUVEC prolif 384 3.6 (no result: Phagocyt inh)
COc1cc(CNCCc2ccc(S(N)(=O)=O)cc2)ccc1OCc1ccc(Cl)cc1	HCT116 PTEN-null 0.6, HCT116 bCat-KO 0.6 (no result: Lung fibro prol, H69AR inhibit, HUVEC prolif 384)
CCNc1ccc(C(=O)OCC)cc1NC(=O)c1cccc(S(=O)(=O)N(C)c2ccccc2)c1	none (no result: Lung fibro prol, H69AR inhibit, HUVEC prolif 384)
c1ccc(CSc2nnc(-c3c[nH]c4ccccc34)o2)cc1	HUVEC prolif 384 27.2
COc1ccc(C(=O)CCN2CCCCCC2)cc1	HCT116 PTEN-null 1.3, HCT116 bCat-KO 1.2 (no result: Lung fibro prol, H69AR inhibit, HUVEC prolif 384)
O=C(c1ccccc1)C(CCC(CN1CCOCC1)C(=O)c1ccccc1)CN1CCOCC1 (centres undefined)	HCT116 PTEN-null 1.9, Lung fibro prol 50, HCT116 bCat-KO 1.9, H69AR inhibit 1.3
Cc1cc2c(=O)n(Cc3ccco3)c(SCC(=O)c3ccc(Cl)s3)nc2s1	H69AR inhibit 13
CC1(C)Cc2nc3sc4c(=O)n(CC(=O)NCc5ccco5)cnc4c3cc2CO1	H69AR inhibit 21.7

Source: PubChem BioAssay
